The subject of data set [1] is Spodoptera littoralis. Nature of the data set: Antifeedant activity against L6 larvae Spodoptera littoralis compound injected orally relative to control. The data set is classed as functional, organism-based.
Data set [2] has as its system Spodoptera littoralis. The experiment in a line: Effect on weight gain in L6 larvae Spodoptera littoralis assessed as biomass compound injected orally relative to control. Type of data set: functional.
The subject of data set [3] is Leptinotarsa decemlineata. The experiment in a line: Antifeedant activity against adult Leptinotarsa decemlineata in host plant assessed as feeding inhibition. Type of data set: functional, organism-based. The gist of the method: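 Choice feeding assay with adult beetles. Percent feeding inhibition was calculated. Compounds giving over 50% inhibition went on to a dose-response test, and EC50 (dose for 50% feeding reduction, µg/cm2) was derived by linear regression of % inhibition on log dose.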

For data set [4], the system named is Spodoptera littoralis. Nature of the data set: Effect on ingestion in L6 larvae Spodoptera littoralis assessed as consumption compound injected orally relative to control. Type of data set: functional.
For data set [5], the system named is Leptinotarsa decemlineata. Nature of the data set: Mortality in adult Leptinotarsa decemlineata in host plant measured after 72 hr. Type of data set: functional. The arrangement: concentration or dose not given beside the values. The gist of the method:
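Test compounds in DMSO (10 µg/insect) were injected into the hemolymph of 20 adult beetles. Mortality was recorded for up to 3 days (72 h), analysed with contingency tables and corrected by Abbott's method.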

Data set [6] is described as follows: Cytotoxicity in mammalian Cricetulus griseus CHO (Chinese hamster ovary) cells measured after 48 hr by MTT assay. The note with it: read-out: LD50.

≈ marks a conversion by molar mass, not a printed value. Calls of active or inactive are those of the source. The calls are words filed in the database; no cut-off is given here.

As for `COc1c(C(C)C)cc2c(c1O)[C@@]1(C)CCCC(C)(C)[C@@H]1CC2`, the result in data set [1] was inactive. In addition, the Activity is 102% in data set [2] and 91% in data set [4]. In addition, the EC50 in data set [3] worked out at 10.2 microg/cm2. The mortality in data set [5] was determined as 14%. Also, in data set [6], the CC50 at 48 h is more than 100 µg/mL.

Turning to `CC(C)c1cc2c(c(O)c1O)[C@@]1(C)CCCC(C)(C)[C@@H]1[C@@H](O)C2=O` [6-ALPHA-HYDROXYDEMETHYL-CRYPTOJAPONOL], the outcome in data set [1] was inactive. In addition, the CC50 at 48 h in data set [6] is more than 100 µg/mL.

For the molecule `CC(C)c1cc2c(c(O)c1O)[C@@]1(C)CCCC(C)(C)C1=C(O)C2=O` [14-DEOXYCOLEON U], in data set [1], the result was inactive. In addition, the Activity is recorded as 99% in data set [2] and 107% in data set [4]. Besides, in data set [3], the EC50 was determined as 1.8 microg/cm2. In data set [5], this molecule came in with a mortality of 29%. Moreover, the CC50 at 48 h in data set [6] is more than 100 µg/mL.

As to `CC(C)c1cc2c(c(O)c1O)C[C@@]13CCCC(C)(C)[C@@H]1C[C@@H]2O3` [BRUSSONOL], the EC50 in data set [3] is more than 100 microg/cm2. The same molecule yielded a mortality in data set [5] of 7%. Moreover, in data set [6], the CC50 at 48 h worked out at 50.6 µg/mL (≈ 160 µM).

As to `CC(C)c1cc2c(c(O)c1O)[C@@]1(C)CCCC(C)(C)[C@@H]1CC2=O` [DEMETHYLCRYPTOJAPONOL], in data set [1], the outcome was inactive. The values for the Activity in data set [2] and in data set [4] were 105% and 103%, respectively. In addition, in data set [3], the EC50 is recorded as more than 100 microg/cm2. For the same molecule, in data set [5], the mortality is on record as 43%. The CC50 at 48 h in data set [6] was determined as 36 µg/mL (≈ 114 µM).

Turning to `COc1c(O)c2c(c(O)c1C(C)C)C(=O)C[C@H]1C(C)(C)CCC[C@]21C` [INUROYLEANOL], in data set [1], the outcome was inactive. Besides, the Activity in data set [2] amounted to 106%; in data set [4], 119%. Further, the EC50 in data set [3] is more than 100 microg/cm2. Besides, the mortality in data set [5] was 0%.

For orientation: mortality means the share of the test organisms that died.

Values taken from ChEMBL document CHEMBL3045034, “Diterpenes from Salvia broussonetii transformed roots and their insecticidal activity” (J Agric Food Chem, 2005).
